From ChEMBL document CHEMBL1799981, “Synthesis and evaluation of nitric oxide-releasing derivatives of 3-n-butylphthalide as anti-platelet agents” (Bioorg Med Chem Lett, 2011)

Legend:
[1] = Induction of NO release from the compound in phosphate buffer at pH 7.4 at 0.1 mM incubated for 15 to 300 mins measured every 15 mins for 120 mins and every 30 mins for remaining time by Griess assay; assay type: physicochemical; conditions: pH 7.4, 100 µM
Method in brief: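 Compound at 0.1 mM in PBS pH 7.4 containing 2% DMSO and 5.0 mM L-cysteine, incubated at 37 °C for 15–300 min. Sampled every 15 min up to 120 min, then every 30 min. Samples (2 mL) mixed with Griess reagent, 37 °C 10 min, absorbance at 540 nm. NO quantified against nitrite standards; means per time point.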

[2] = Antiplatelet activity in rabbit platelet rich plasma assessed as inhibition of ADP-induced aggregation treated for 5 mins before ADP challenge by turbidimetry; assay type: functional; conditions: Oryctolagus cuniculus
Method in brief: (§1)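 Rabbit PRP (low-speed spin 500 rpm 10 min; PPP from 3000 rpm 10 min as reference) pre-treated in duplicate with vehicle, reference drug or compound for 5 min, then ADP 10 µM final at 37 °C for 5 min. Aggregation followed by optical density (Born turbidimetry). % inhibition versus vehicle-treated ADP-exposed controls; IC50 by nonlinear regression, top concentration 1.0 mM. Mean ± S.D., n = 4.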

[3] = Antiplatelet activity in rabbit platelet rich plasma assessed as inhibition of ADP-induced aggregation at 1 mM treated for 5 mins before ADP challenge by turbidimetry; assay type: functional; conditions: Oryctolagus cuniculus; method in brief: as §1
[4] = Antiplatelet activity in rabbit platelet rich plasma assessed as inhibition of ADP-induced aggregation at 1 mM treated for 5 mins before ADP challenge by turbidimetry in presence of endogenous NO scavenger hemoglobin; assay type: functional; conditions: Oryctolagus cuniculus
Method in brief: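 Rabbit PRP exposed to compound at 1.0 mM for 5 min at 37 °C together with hemoglobin 20 µM (NO scavenger), then challenged with ADP 10 µM. Aggregation monitored turbidimetrically. Inhibition relative to vehicle-treated ADP-exposed controls. Mean ± SD from several independent experiments; Student's t test.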

[5] = Aqueous solubility of the compound; assay type: physicochemical; conditions: buffer

Structure (SMILES)	Activity [1]	inhibition at 1000 µM [3]	other results
CCCCC(OC(=O)CN1CCOCC1)c1ccccc1C(=O)Oc1ccc(/C=C/C(=O)NCCO[N+](=O)[O-])cc1.Cl (centres undefined)	0.043 µg/mL		
CCCCC(OC(=O)CN(CC)CC)c1ccccc1C(=O)Oc1ccc(/C=C/C(=O)NCCO[N+](=O)[O-])cc1OC.Cl (centres undefined)	0.057 µg/mL	83%	IC50 [2]: 54.4 µM; inhibition at 1000 µM [4]: 54.4%; solubility [5]: soluble
CCCCC(OC(=O)CN1CCCCC1)c1ccccc1C(=O)Oc1ccc(/C=C/C(=O)NCCO[N+](=O)[O-])cc1OC.Cl (centres undefined)	0.06 µg/mL	83%	IC50 [2]: 39.4 µM
CCCCC(OC(=O)CN1CCCCC1)c1ccccc1C(=O)Oc1ccc(/C=C/C(=O)NCCO[N+](=O)[O-])cc1.Cl (centres undefined)		82.4%	solubility [5]: soluble
CCCCC(OC(=O)CN(CC)CC)c1ccccc1C(=O)Oc1ccc(/C=C/C(=O)NCCCO[N+](=O)[O-])cc1.Cl (centres undefined)		82.1%	solubility [5]: soluble
CCCCC(OC(=O)CN(CC)CC)c1ccccc1C(=O)O (centres undefined)		67.2%	
COc1cc(/C=C/C(=O)NCCO[N+](=O)[O-])ccc1O		51.3%	
CCCCC(OC(C)=O)c1ccccc1C(=O)Oc1ccc(/C=C/C(=O)NCC(C)O[N+](=O)[O-])cc1OC (centres undefined)	0.027 µg/mL		
CCCCC(OC(C)=O)c1ccccc1C(=O)Oc1ccc(/C=C/C(=O)NCCO[N+](=O)[O-])cc1 (centres undefined)	0.022 µg/mL		
CCCCC1OC(=O)c2ccccc21 (racemic) [RAC-3-N-BUTYLPHTHALIDE]		67.8%	
CC(=O)Oc1ccccc1C(=O)O [ASPIRIN]		68.5%	
